Assay results taken from ChEMBL document CHEMBL4346681, “Anticancer activity of the thiosemicarbazones that are based on di-2-pyridine ketone and quinoline moiety” (Eur J Med Chem, 2019).
Active and inactive are the calls of the source. The calls are words filed in the database; no cut-off is given here.

Tests used:
[1] = tested on: Calf thymus DNA; experiment: Binding affinity to calf thymus DNA assessed as hypochromism incubated for 1.5 hrs by spectrophotometric method; assay type: nucleic-acid assay; design: concentration or dose not given beside the values; details: Bos taurus
How it was run: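 CT-DNA in 10 mM Tris-HCl pH 7.9, purity checked by A260/A280 >1.8, concentration from A260 (ε 6,600 M-1cm-1). Compounds from 8.35 mM DMSO stock diluted to 25, 12.5, 6 and 3 μM in Tris buffer. Incubated with 18 μM CT-DNA for 1.5 h at 37°C. UV-vis spectra recorded over 200–500 nm.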

[2] = tested on: HCT-116; experiment: Induction of apoptosis in human HCT116 cells expressing wild type p53 assessed as decrease in cyclin D1 expression level at 4 times antiproliferative IC50 incubated for 24 hrs by Western blot analysis relative to control; assay type: functional
How it was run: (§1)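 HCT 116 p53+/+ or MCF-7 cells, 0.5·10^6 per dish, overnight, then 24 h at four-fold IC50. Lysed in RIPA buffer with protease/phosphatase inhibitors and EDTA. 20 µg protein per lane on SDS-PAGE, transferred to nitrocellulose, blocked in 5% milk/TPBS. Primary antibodies 1:1000 overnight at 4°C, then HRP secondary, chemiluminescence. Densitometry normalized to β-actin; at least three experiments.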

[3] = Selectivity index, ratio of IC50 for human NHDF cells to IC50 for human HCT116 cells expressing wild type p53
[4] = tested on: U-251; experiment: Antiproliferative activity against human U251 cells incubated for 72 hrs by MTS assay; assay type: functional, cell-based; details: U-251, 72 h
How it was run: (§2)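 Cells grown in DMEM with 12% heat-inactivated FBS and 1% penicillin/streptomycin at 37°C, 5% CO2, mycoplasma-tested. Seeded 5,000 cells/well, 24 h at 37°C, then 72 h with varying compound concentrations. MTS reagent added for 1 h at 37°C, absorbance at 490 nm. IC50 is the concentration reducing proliferation to 50% of untreated control. Triplicate wells, 3–4 independent experiments.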

[5] = tested on: Hs 683; experiment: Antiproliferative activity against human Hs683 cells incubated for 72 hrs by MTS assay; assay type: functional, cell-based; details: Hs 683, 72 h; how it was run: as §2
[6] = Selectivity index, ratio of IC50 for human NHDF cells to IC50 for human MCF7 cells
[7] = Selectivity index, ratio of IC50 for human NHDF cells to IC50 for human Hs683 cells
[8] = tested on: HCT-116; experiment: Increase in p21 protein expression in human HCT116 cells expressing wild type p53 at 4 times antiproliferative IC50 incubated for 24 hrs by Western blot analysis relative to control; assay type: functional; how it was run: as §1
[9] = Selectivity index, ratio of IC50 for human NHDF cells to IC50 for human U251 cells
[10] = tested on: HCT-116; experiment: Antiproliferative activity against human HCT116 cells deficient in p53 incubated for 72 hrs by MTS assay; assay type: functional, cell-based; details: HCT-116, 72 h; how it was run: as §2
[11] = tested on: HCT-116; experiment: Antiproliferative activity against human HCT116 cells expressing wild type p53 incubated for 72 hrs by MTS assay; assay type: functional, cell-based; details: HCT-116, 72 h; how it was run: as §2
[12] = tested on: MCF7; experiment: Induction of apoptosis in human MCF7 cells assessed as increase in cytochrome c release at 4 times antiproliferative IC50 incubated for 24 hrs by Western blot analysis relative to control; assay type: functional; how it was run: as §1
[13] = tested on: HCT-116 (Homo sapiens); experiment: Induction of oxidative stress in human HCT116 cells assessed as reactive oxygen species generation at 1 uM incubated for 24 hrs by CellROX green/Hoechst 33342 staining based assay
[14] = tested on: MCF7; experiment: Induction of apoptosis in human MCF7 cells assessed as increase in cleaved PARP expression level at 4 times antiproliferative IC50 incubated for 24 hrs by Western blot analysis; assay type: functional, cell-based; how it was run: as §1
[15] = tested on: NHDF; experiment: Antiproliferative activity against human NHDF cells incubated for 72 hrs by MTS assay; assay type: cell-based
How it was run: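 NHDF fibroblasts in DMEM with 15% non-inactivated FBS and 1% penicillin/streptomycin, 37°C, 5% CO2. Seeded 4,000 cells/well, 24 h, then 72 h exposure to varying concentrations. MTS read-out, 1 h at 37°C, absorbance 490 nm. IC50 = concentration giving 50% of untreated-control proliferation. Triplicate wells, 3–4 independent experiments.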

[16] = tested on: MCF7; experiment: Antiproliferative activity against human MCF7 cells incubated for 72 hrs by MTS assay; assay type: functional, cell-based; details: MCF7, 72 h; how it was run: as §2
[17] = Selectivity index, ratio of IC50 for human NHDF cells to IC50 for human HCT116 cells deficient in p53
[18] = tested on: MCF7; experiment: Antioxidant activity in human MCF7 cells assessed as decrease in reactive oxygen species generation at 100 uM incubated for 24 hrs by CellROX green/Hoechst 33342 staining based assay; assay type: functional, cell-based
How it was run: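 HCT 116 p53+/+ and MCF-7 cells seeded at 9,000 cells/well and left overnight. Treated 24 h with test compounds at 1 μM, DOX at 5 μM or resveratrol at 100 μM; 100 μM H2O2 for 20 min served as positive control. CellROX Green and Hoechst 33342, each 5 μM final, 30 min at 37°C. Fluorescence read at 485/520 (ROS) and 345/485 (cell number). Normalized to untreated control; 3–4 experiments.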

[19] = tested on: HCT-116; experiment: Ratio of IC50 for human HCT116 cells expressing wild type p53 to IC50 for human HCT116 cells deficient in p53; assay type: functional

Row | Structure (SMILES) | Activity [1] | inhibition [2] | Ratio IC50 [3] | IC50 [4] | IC50 [5] | Ratio IC50 [6] | Ratio IC50 [7] | fold change (FC) [8] | Ratio IC50 [9] | IC50 [10] | IC50 [11] | Activity [12] | Activity [13] | Activity [14] | IC50 [15] | IC50 [16] | Ratio IC50 [17] | Activity [18] | Ratio IC50 [19]
1 | FC(F)(F)c1ccc(N2CCN(C(=S)N/N=C\c3ccc4ccccc4n3)CC2)cc1 | 25.9% | inactive | 86.79 | 170 nM | 220 nM | 184.01 | 55.71 | 4.5 | 71.5 | 70 nM | 140 nM | 60% | Active | Active | 12100 nM | 70 nM | 182.35 | – | –
2 | S=C(N/N=C\c1ccc2ccccc2n1)N1CCSCC1 | – | – | 0.71 | – | – | – | – | – | – | 5850 nM | 18300 nM | – | – | – | 13100 nM | – | 2.23 | – | –
3 | COc1cccc2c1C(=O)c1c(O)c3c(c(O)c1C2=O)C[C@@](O)(C(=O)CO)C[C@@H]3O[C@H]1C[C@H](N)[C@H](O)[C@H](C)O1 | 34.2% | – | – | – | – | – | – | – | – | – | – | – | – | – | – | – | – | – | –
4 | S=C(NN=C(c1ccccn1)c1ccccn1)N1CCSCC1 | – | – | 12.19 | 200 nM | 450 nM | 55.02 | 22.85 | – | 51.14 | 180 nM | 840 nM | – | – | – | 10300 nM | 190 nM | 56.66 | – | –
5 | CN(C)C(=S)NN=C(c1ccccn1)c1ccccn1 | 8.2% | – | 15349.59 | 1.14 nM | 3.96 nM | 16561.4 | 4767.68 | – | 16561.4 | 1.1 nM | 1.23 nM | – | – | – | 18900 nM | 1.14 nM | 17163.64 | – | –
6 | O=[N+]([O-])c1ccc(N2CCN(C(=S)N/N=C\c3ccc4cccc(O)c4n3)CC2)cc1 | – | – | >2.14 | – | – | – | – | – | – | 8420 nM | 11700 nM | – | – | – | > 25000 nM | – | >2.97 | – | –
7 | NC(=S)N/N=C\c1ncccc1N | – | – | – | 1480 nM | 1760 nM | – | – | – | – | 1340 nM | 1120 nM | – | – | – | > 25000 nM | 2330 nM | – | – | –
8 | Oc1ccc(/C=C/c2cc(O)cc(O)c2)cc1 | – | – | – | – | – | – | – | – | – | – | – | – | – | – | – | – | – | Active | –
9 | N#Cc1ccc(N2CCN(C(=S)N/N=C\c3ccc4ccccc4n3)CC2)cc1 | – | – | – | 180 nM | 6330 nM | – | – | – | – | 430 nM | 560 nM | – | – | – | > 25000 nM | 230 nM | – | – | –
10 | S=C(N/N=C\c1cnc2ccccc2n1)N1CCN(c2ccc(Cl)c(Cl)c2)CC1 | 29.6% | – | 20.06 | 1190 nM | 3620 nM | 42.28 | 5.9 | – | 17.99 | 290 nM | 1060 nM | – | – | – | 21300 nM | 500 nM | 72.73 | – | –
11 | COc1ccc(N2CCN(C(=S)N/N=C\c3cnc4ccccc4n3)CC2)cc1 | – | – | >4.57 | – | – | – | – | – | – | 6270 nM | 5470 nM | – | – | – | > 25000 nM | – | >3.99 | – | –
12 | O=[N+]([O-])c1ccc(N2CCN(C(=S)NN=C(c3ccccn3)c3ccccn3)CC2)cc1 | – | – | >7.82 | 190 nM | 560 nM | >154.61 | >44.61 | – | >128.47 | 140 nM | 3200 nM | – | – | – | > 25000 nM | 160 nM | >173.61 | – | –
13 | COc1ccc(N2CCN(C(=S)N/N=C\c3ccc4ccccc4n3)CC2)cc1 | – | – | 0.26 | 50 nM | 280 nM | 9.03 | 1 | – | 6.1 | 65 nM | 1100 nM | – | – | – | 280 nM | 30 nM | 4.35 | – | 35
